Compound activity (PubChem)
Most compounds without a hit are left out; they make up all but 0.95% or so of the library.
HKDC1 inh: blocks human hexokinase HKDC1 activity; Q2TB90; recombinant HKDC1, G6PDH/diaphorase resazurin coupled fluorescence; inhibition, % at 20 µM; hit rate 0.16% among 340,000;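 active means inhibition above about 35% when tested at 20 µM, limit read from the data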;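 further: plate controls were DMSO wells with enzyme for no effect and DMSO wells lacking enzyme for full effect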
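Assay system: in-house recombinant HK5 (HKDC1) enzyme. Input: HKDC1 at 5 µg/mL. Medium: Tris pH 8.0 buffer with MgCl2, Tween-20, BSA, BME. Dosing: single 20 µM dose. Schedule: 90 min reaction incubation at room temperature, dark. Signal: resazurin-to-resorufin fluorescence via G6PDH and diaphorase coupling, 525/613 nm. Controls: DMSO-enzyme wells negative, buffer-substituted wells positive.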
UBC9 SUMO inh: inhibitors of human SUMOylation (UBC9); P63279; AID 2006; HTRF SUMOylation assay, SAE1/SAE2 + UBC9, in vitro; hit rate 0.36% among 290,000; inhibition, % at 35 µM; in the data active means inhibition above about 50%, passing the limit was not always enough; inconclusive means no clear call, values can overlap the other calls
G6PDH CS: inhibits Leuconostoc G6PDH, flagging false hits in G6PDH-based assays; Purified L. mesenteroides G6PDH, diaphorase/resazurin coupled fluorescence, 45 min; hit rate 0.12% among 200,000; AID 1020; inhibition, % at 5 µM; in the data active means inhibition above about 50%
Diaph inh CS: counter-screen for diaphorase-based assays: diaphorase inhibitors and chemical oxidizers. diaphorase resazurin-to-resorufin fluorescence, NADH, 16 min; bacterial (C. kluyveri) enzyme, not human. hit rate 0.69% among 190,000. inhibition, % at 20 µM;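 active means primary screen inhibition at 20 µM above a set limit, cut at about 50% in these data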;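 further: plate controls were DMSO with full reaction for no effect and wells lacking NADH for full effect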
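material = Clostridium kluyveri diaphorase enzyme | amount = 0.14 U/mL diaphorase, enzyme working solution | schedule = incubation 16 min, room temperature | detection = fluorescence of resorufin formed from resazurin, Ex 544/Em 590 nm | benchmarks = positive control minus NADH, DMSO neutral control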
p97 ATPase inh: inhibitors of human p97 ATPase; hit rate 0.42% among 220,000; recombinant p97 ATPase, Kinase-Glo ATP luminescence, 3 h; inhibition, % at 8 µM; P55072; in the data active means inhibition above about 15%;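 further: 0% = DMSO vehicle and 100% = wells lacking enzyme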
Target sequence (P55072 whole entry, looked up): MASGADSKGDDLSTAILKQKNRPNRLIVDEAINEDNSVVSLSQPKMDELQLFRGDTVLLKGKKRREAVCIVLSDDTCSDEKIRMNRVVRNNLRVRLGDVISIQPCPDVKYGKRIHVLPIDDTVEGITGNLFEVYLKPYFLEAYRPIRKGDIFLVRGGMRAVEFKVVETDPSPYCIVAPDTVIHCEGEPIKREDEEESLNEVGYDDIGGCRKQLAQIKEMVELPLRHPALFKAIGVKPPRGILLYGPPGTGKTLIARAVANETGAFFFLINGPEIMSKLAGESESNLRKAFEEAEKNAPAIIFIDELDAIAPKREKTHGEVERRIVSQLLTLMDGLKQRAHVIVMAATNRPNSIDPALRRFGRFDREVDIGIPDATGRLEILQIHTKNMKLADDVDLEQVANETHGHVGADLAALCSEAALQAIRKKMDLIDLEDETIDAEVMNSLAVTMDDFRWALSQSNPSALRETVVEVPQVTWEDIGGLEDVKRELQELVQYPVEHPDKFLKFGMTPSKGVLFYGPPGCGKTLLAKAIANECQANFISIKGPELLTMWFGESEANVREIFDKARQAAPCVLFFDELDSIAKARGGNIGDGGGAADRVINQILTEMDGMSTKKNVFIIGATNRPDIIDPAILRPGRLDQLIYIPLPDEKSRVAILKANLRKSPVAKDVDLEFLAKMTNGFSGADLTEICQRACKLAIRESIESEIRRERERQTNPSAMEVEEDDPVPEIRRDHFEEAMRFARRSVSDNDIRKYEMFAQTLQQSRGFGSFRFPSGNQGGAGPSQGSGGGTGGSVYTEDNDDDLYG
* hit, by the source's call; ? = inconclusive; / = no result given.

SMILES	HKDC1 inh	UBC9 SUMO inh	G6PDH CS	Diaph inh CS	p97 ATPase inh
O=C1OC(Nc2ccc3ncccc3c2)c2ccccc21 (centres undefined)	3	60	28	56*	0
Cc1ccc(N2C(=O)C3C4C=CC(C4)C3C2=O)cc1C (centres undefined)	0	-3	1	12	6
O=C(COc1ccc(Br)cc1)NNC(=O)c1ccc(-n2cncn2)c([N+](=O)[O-])c1	-2	/	/	/	/
CN(C)C=Nc1ccc2nc3c(cc2c1)[nH]c1ccccc13	19	50*	/	/	/
O=C(N/N=C/c1cc2c3c(c1O)CCCN3CCC2)c1ccccc1O	-9	29	1	63*	10
COc1cccc(CN2CCN(Cc3cc(OC)c(OC)cc3[N+](=O)[O-])CC2)c1	12	-23	15	50*	14
COc1ccc(-c2c(=O)n(OCc3ccccc3[N+](=O)[O-])c3ccccc3[n+]2[O-])c(OC)c1	-2	6	-2	51*	-4
CCOC(=O)c1ccc(NC(=O)c2ccccc2[N+](=O)[O-])cc1	-8	2	0	10	2
S=c1[nH]nc(-c2ccccc2)n1/N=C/C=C/c1ccco1	-6	41	7	42	7
CC(Nc1cccc(C(=O)NC2CC2)c1)c1nnc(-c2ccccc2)o1 (centres undefined)	-7	/	/	/	/
Cc1cc(C(=O)NCCc2ccc(S(N)(=O)=O)cc2)c(C)o1	-4	6	/	/	/
O=C1/C(=C/c2ccc(F)cc2)SC(=S)N1Nc1ncc(C(F)(F)F)cc1Cl	-4	9	13	-8	19*
CSCC[C@H](N)C(=O)N1CCC(C(=O)N[C@H](C)C(=O)NC(C)c2ccccc2)CC1 (some centres undefined)	-5	8	/	/	/
O=[N+]([O-])c1cc(CN2CCN(c3ccccc3)CC2)c(O)c2ncccc12	17	-48	62*	10	8
O=C1c2ccccc2C(=O)N1/N=C/c1ccc(O)c(O)c1O	1	72*	/	/	1
Cc1[nH]n(-c2ncc(-c3ccccc3)s2)c(=O)c1C(c1ccc(Br)cc1)C(C#N)C#N (centres undefined)	11	64*	4	7	6
O=C(CCNC(=O)c1ccc([N+](=O)[O-])cc1)Nc1ccc(S(=O)(=O)N2CCOCC2)cc1	-2	/	/	/	/
S=C(Nc1cccnc1)Nc1cccc2cnccc12	9	97*	41	62*	9
Cc1ccc2c(Cl)cc(Cl)c(OCC(=O)NC(=O)NCc3ccco3)c2n1	-3	12	6	24	-5
COc1ccc(C(CNC(=O)Nc2cccc(C)c2)N2CCN(C)CC2)cc1 (centres undefined)	0	9	/	/	/
N#C/C(C(N)=O)=c1/ccc2c(c1)N1C3=C(CCCC3)CC3CCCCC31N=2 (centres undefined)	52*	-58	11	91*	-15
S=C(Nc1ccc2nsnc2c1)N1CCCCCC1	5	99	60*	/	4
CC(C)NC(=O)N(C)C[C@H]1Oc2c(NC(=O)Nc3ccccc3)cccc2C(=O)N([C@H](C)CO)C[C@@H]1C	-6	/	/	/	/
Oc1ccc(/C=N/N2CCOCC2)c(O)c1O	1	27	52*	69*	4
NS(=O)(=O)c1cc(C(=O)NC2CCSc3ccccc32)ccc1Cl (centres undefined)	24	73*	/	/	/
SMILES	HKDC1 inh	UBC9 SUMO inh	G6PDH CS	Diaph inh CS	p97 ATPase inh
COc1ccc(C(=O)CSc2nnc(-c3ccco3)c(-c3ccco3)n2)cc1	6	64	19	62*	0
Cc1occc1-c1nnc(SCC(=O)Nc2ccccc2)n1C	1	3	6	78*	6
O=C(c1c[nH]c(C(=O)N2CCN(c3ccccc3F)CC2)c1)c1cccc(Cl)c1Cl	-1	-22	7	7	-2
O=C(N/N=C/c1ccc(O)cc1O)C(=O)N/N=C/c1ccc(O)cc1O	-34	95*	/	/	/
Cc1cc(C)n2nc(SC(C)C(=O)Nc3ccc(Cl)cn3)nc2n1 (centres undefined)	25	13	4	66*	4
Cc1ccc([N+](=O)[O-])cc1N/C=C1\CCc2ccccc2C1=O	25	15	32	58*	1
CSC1=NCCN1C(=O)c1ccc(C)cc1	-7	3	0	6	4
CN(C)CCCN1C(=O)c2cccc3cccc(c23)C1=O	-8	28	/	/	/
CCOC(=O)c1cc(C(=O)OCC)c(=O)[nH]c1C	-8	-3	9	-15	4
COc1cccc(C2CC(=O)N3CN(c4ccccc4F)CSC3=C2C#N)c1 (centres undefined)	7	14	13	41	-4
O=C(Nc1ccncc1)C1CC(=O)N(Cc2ccccc2)C1 (centres undefined)	-6	/	/	/	/
COc1cc2c(cc1OC)CN(C(=O)/C=C/c1cccc([N+](=O)[O-])c1)CC2	5	13	/	/	/
O=C(CSc1n[nH]c(-c2cccnc2)n1)Nc1ccccc1	-5	3	2	7	3
Cc1cccn2c(=O)cc(COC(=O)C(C)Oc3ccccc3)nc12 (centres undefined)	0	/	/	/	/
COc1cc(/C=N/N=C(/N)c2nonc2N)cc(Br)c1OCc1cccc(C)c1	2	-7	4	24	1
[O-][N+]1=c2ccc(Nc3ccccc3)cc2=NC12CCCCC2	20	79*	48	72*	0
CCOc1ccc(N2CSC3=C(C#N)C(c4ccco4)CC(=O)N3C2)cc1 (centres undefined)	-1	37	23	42	6
CC(Sc1nnc(CN2CCCC2)n1Cc1ccccc1)C(=O)Nc1ccc(F)cc1Cl (centres undefined)	-1	/	/	/	/
CCOc1ccc2c(c1)/C(=C(\C(Cl)=C(Cl)Cl)[N+](=O)[O-])N2	-6	22	8	51*	0
COc1ccc(Nc2ccc3c(c2)=NC2(CCCCC2)[N+]=3[O-])cc1	24	46	56*	73*	-4
Oc1ccc(-c2csc(Nc3ncccn3)n2)cc1O	1	8	29	52*	10
CCOC(=O)c1c(NC(=O)C2C3CCC(O3)C2C(=O)O)sc(C)c1-c1ccc(C)cc1 (centres undefined)	-1	21	-1	52*	2
O=[N+]([O-])c1cc(-c2ncccn2)c([N+](=O)[O-])s1	10	-3	3	51*	2
CCCn1c(/N=C/c2ccccc2O)nc2ccccc21	-2	25	10	10	5
COC(=O)c1c(N2C(=O)Nc3ccccc3N2O)sc2c1CCCC2	-2	7	-3	7	9
SMILES	HKDC1 inh	UBC9 SUMO inh	G6PDH CS	Diaph inh CS	p97 ATPase inh
O=C1NN(c2ccccc2)C(=O)/C1=C\c1ccc(-c2cc([N+](=O)[O-])ccc2O)o1	8	8	15	80*	8
Cc1ccc(S(=O)(=O)c2c(N)n(CCCO)c3nc4ccccc4nc23)cc1	-1	14	2	21	-1
CCCCOC(=O)c1ccc(NC(=O)/C=C/c2cccs2)cc1	-14	-10	-32	5	0
CCN(CC)S(=O)(=O)c1cccc(NC(=O)c2cc(-c3cccs3)nn2-c2ccccc2)c1	5	-8	4	16	-1
COc1ccc2[nH]c3c(=O)n(CCCC(=O)NC4CCCCC4C)c(=S)[nH]c3c2c1 (centres undefined)	-1	58*	/	/	/
Cc1ccccc1-c1nc2cc(N)ccc2o1	6	65*	4	19	-6
O=C1C=C(O)c2cccc(O)c2C1=O	11	72	/	/	/
